Here are results for 17 compounds from ChEMBL document CHEMBL2203265, “Discovery of tetrahydropyridopyrimidine phosphodiesterase 10A inhibitors for the treatment of schizophrenia” (Bioorg Med Chem Lett, 2012).

Structures are written as SMILES. Calls of active or inactive are those of the source. No cut-off for these calls is given here.

Data set [1] can be described thus: Solubility of the compound at pH 7. It counts as physicochemical. Conditions: buffer.
In data set [2] the target is cAMP and cAMP-inhibited cGMP 3',5'-cyclic phosphodiesterase 10A (Homo sapiens, UniProt Q9Y233). Kind of data set: Inhibition of PDE10A.
Sequence of cAMP and cAMP-inhibited cGMP 3',5'-cyclic phosphodiesterase 10A (Q9Y233 whole entry): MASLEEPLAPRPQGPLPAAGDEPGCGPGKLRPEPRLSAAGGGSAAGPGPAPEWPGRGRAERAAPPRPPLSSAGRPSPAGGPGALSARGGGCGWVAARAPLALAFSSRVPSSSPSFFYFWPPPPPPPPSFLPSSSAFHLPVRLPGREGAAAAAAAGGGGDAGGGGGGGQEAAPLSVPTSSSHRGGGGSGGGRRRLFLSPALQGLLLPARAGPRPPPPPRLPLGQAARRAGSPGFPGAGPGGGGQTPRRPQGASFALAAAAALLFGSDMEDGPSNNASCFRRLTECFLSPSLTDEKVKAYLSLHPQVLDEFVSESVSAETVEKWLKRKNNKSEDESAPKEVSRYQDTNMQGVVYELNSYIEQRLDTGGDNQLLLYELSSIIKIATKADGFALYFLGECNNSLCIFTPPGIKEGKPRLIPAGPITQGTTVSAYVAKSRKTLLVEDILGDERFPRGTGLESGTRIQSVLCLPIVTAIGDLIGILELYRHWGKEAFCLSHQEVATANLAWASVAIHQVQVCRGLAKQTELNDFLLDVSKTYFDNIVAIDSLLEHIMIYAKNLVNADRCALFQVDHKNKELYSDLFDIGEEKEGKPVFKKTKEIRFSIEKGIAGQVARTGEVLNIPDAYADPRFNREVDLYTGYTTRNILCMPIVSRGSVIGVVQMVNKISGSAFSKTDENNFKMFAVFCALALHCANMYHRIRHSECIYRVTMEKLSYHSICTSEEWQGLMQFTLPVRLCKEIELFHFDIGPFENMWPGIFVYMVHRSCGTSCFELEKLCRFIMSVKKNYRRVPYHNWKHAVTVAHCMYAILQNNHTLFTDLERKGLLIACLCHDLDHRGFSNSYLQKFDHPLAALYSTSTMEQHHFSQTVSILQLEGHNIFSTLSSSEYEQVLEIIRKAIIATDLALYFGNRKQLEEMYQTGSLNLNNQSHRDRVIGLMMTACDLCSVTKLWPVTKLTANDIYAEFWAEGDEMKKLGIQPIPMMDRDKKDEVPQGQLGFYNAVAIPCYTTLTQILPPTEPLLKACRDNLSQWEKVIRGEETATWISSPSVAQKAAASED
Data set [3] is described as follows: Plasma concentration in rat at 4.5 mg/kg, po at 2 hrs. It counts as ADME, organism-based. Set-up: dose 4.5 mg/kg, route oral. The procedure, abridged: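 Plasma drug concentration is sampled 2 h after oral dosing in the rat hyperlocomotion study.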
Data set [4] is described as follows: Clearance in rat. It counts as ADME, organism-based. Particulars: in vivo.
For data set [5], the system named is Rattus norvegicus. In words: Antipsychotic activity in rat assessed as inhibition of MK801-induced hyperlocomotion at 4.5 mg/kg, po. It counts as functional, organism-based. Also on record: dose 4.5 mg/kg. The procedure, abridged:
(§1)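 Oral dosing in rats challenged with the psychostimulant MK-801. Locomotor activity is scored against vehicle-only animals and against animals given MK-801 alone.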

Data set [6] in a line: Clearance in dog. It counts as ADME, organism-based, Canis lupus familiaris. Particulars: in vivo.
Data set [7] has as its system Rattus norvegicus. In words: Antipsychotic activity in po dosed rat assessed as inhibition of MK801-induced hyperlocomotion. It counts as functional, organism-based. In outline:
as §1

The nature of data set [8]: Plasma clearance in rat. It counts as ADME, organism-based.
Data set [9] deals with Rattus norvegicus. In words: Toxicity in rat assessed as decrease in weight gain at 4 mg/kg, po administered for 7 days relative to vehicle-treated control. It counts as organism-based. Set-up: dose 4 mg/kg, route oral. Particulars: in vivo, 168 h. In outline:
(§2)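 Rats given chronic dosing over 7 days. Body weight gain, total body fat and lean body mass recorded at the end of treatment and compared with a vehicle-treated group for statistical significance; n = 12 per group.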

The subject of data set [10] is Rattus norvegicus. Kind of data set: Toxicity in rat assessed as decrease in lean body mass at 4 mg/kg, po administered for 7 days relative to vehicle-treated control. It counts as organism-based. Set-up: dose 4 mg/kg, route oral. Conditions: in vivo, 168 h. The procedure, abridged: as §2
Data set [11] has as its system Rattus norvegicus. In words: Toxicity in rat assessed as decrease in total body fat at 4 mg/kg, po administered for 7 days relative to vehicle-treated control. It counts as organism-based. Set-up: dose 4 mg/kg, route oral. Particulars: in vivo, 168 h. The procedure, abridged: as §2

For `CC(C)Oc1nc(-c2cccnc2)nc2c1CN(C(=O)Nc1ccccc1)CC2`, the solubility (as a rule, the dissolved amount per volume that the medium holds) in data set [1] was above 75 µM. Further, the Ki (in general, a dissociation constant, usually derived from enzyme kinetics or from competition with a known ligand) in data set [2] came to 0.017 µM.

In data set [2], `CC(C)Oc1nc(-c2ccc(Cl)nc2)nc2c1CN(C(=O)N(C)c1cn[nH]c1)CC2` displayed a Ki of 0.001 µM. As to `CN(CCc1ccccn1)c1nc(-c2ccncc2)nc2c1CN(C(=O)NC(C)(C)C)CC2`, the solubility in [1] is above 75 µM. This compound also showed a Ki in data set [2] of 0.223 µM.

Compound `CN(CCc1ccccn1)c1nc(-c2ccncc2)nc2c1CN(C(=O)Nc1cccc(F)c1)CC2` returned a solubility in data set [1] above 75 µM. The Ki in data set [2] came to 0.156 µM. For `CC(C)Oc1nc(-c2ccncc2)nc2c1CN(C(=O)Nc1ccccc1)CC2`, in that order: above 75 µM and 0.098 µM.

The compound `CN(C)c1nc2c(c(N(C)CCc3ccccn3)n1)CN(C(=O)Nc1ccccc1)CC2` yielded a Ki in data set [2] of 0.512 µM.

In data set [2], `Cc1ccncc1NC(=O)N1CCc2nc(-c3ccc(C(F)(F)F)nc3)nc(OC(C)C)c2C1` displayed a Ki of 0.247 µM. Turning to `CN(CCc1ccccn1)c1nc(-c2ccccn2)nc2c1CN(C(=O)Nc1ccccc1)CC2`, in data set [1], the solubility is above 75 µM. Moreover, the affinity in data set [2], expressed as Ki, was 0.864 µM. In data set [2], `CN(CCc1ccccn1)c1nc(-c2ccccc2)nc2c1CN(C(=O)Nc1ccccc1)CC2` came in with a Ki of 0.5 µM. That is a sub-micromolar value. On to `CC(C)Oc1nc(-c2ccc(Cl)nc2)nc2c1CN(C(=O)c1cn(C)cn1)CC2.Cl`, for which the concentration at 2 h in data set [3] was 3000 nM. This compound also gave a solubility in data set [1] of 69 µM. Besides, the clearance (in general, a measure of how efficiently the substance is removed, as volume per time) in data set [4] was determined as 2.4 mL/min/kg; in data set [6], 0.94 mL/min/kg. Besides, the inhibition result with Rattus norvegicus [5] was “Active”. In addition, the inhibition result in the data set with Rattus norvegicus [7] was “Dose-dependent effect”. In [1], `CCc1cccc(NC(=O)N2CCc3nc(-c4cccnc4)nc(OC4CCN(C)CC4)c3C2)c1` registered a solubility above 75 µM. For the same compound, the clearance in [8] is above 100 mL/min/kg. For `Cc1ccncc1NC(=O)N1CCc2nc(-c3cccnc3)nc(OC(C)C)c2C1`, the solubility in [1] was above 75 µM. Moreover, the affinity in [2] corresponds to a Ki of 0.0079 µM.

As for `Cc1cc2c(s1)Nc1ccccc1N=C2N1CCN(C)CC1` [OLANZAPINE], the Activity result in the data set on Rattus norvegicus [9], with Rattus norvegicus [10] and in the data set with Rattus norvegicus [11] was “Toxic” in each case. `COc1ccc(NC(=O)N2CCc3nc(-c4ccncc4)nc(N(C)CCc4ccccn4)c3C2)cc1` gave a solubility in data set [1] above 75 µM. Moreover, the affinity in data set [2] corresponds to a Ki of 0.122 µM. In [2], `Cc1ccncc1NC(=O)N1CCc2nc(-c3ccc(F)nc3)nc(OC(C)C)c2C1` registered a Ki of 0.003 µM. The same measure, in the same setting: the result for `Cc1nc2c(c(N(C)CCc3ccccn3)n1)CN(C(=O)Nc1ccccc1)CC2` reads 4.34 µM. On the same count and under the same terms, with `Cc1ccncc1NC(=O)N1CCc2nc(-c3ccc(Cl)nc3)nc(OC(C)C)c2C1` the figure was 0.0006 µM.
